Source: PubChem BioAssay
Most compounds without a hit are left out; they make up all but 2% or so of the library.
PAD4 FP inh: PAD4 (human) enzyme inhibition | 0.41% of 330,000 active | recombinant PAD4, RCA probe fluorescence polarization | Q9UM07 | inhibition, % at 6.36 µM;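 active = percent inhibition above a cutoff equal to the mean of all tested compounds plus 3 SD, cut at about 15% in these data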;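 also: 0% = PAD4 with RCA probe and DMSO and 100% = probe without PAD4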
PP5 inh: PP5 (human) phosphatase inhibition. P53041. purified PP5c, OMFP substrate fluorescence. inhibition, % at 6.7 µM. 0.18% of 320,000 active;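 active = inhibition above the campaign's mean inhibition across all tested compounds plus 3 SD, cut at about 9.5% in these data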;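 also: 0% = DMSO only and 100% = 100 µM cantharidin control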
UCH37 inh: blocks the human deubiquitinase UCH37. Q9Y5K5. purified proteasome/UCH37, Ub-AMC cleavage fluorescence. inhibition, % (no concentration beside the values). 0.33% of 330,000 active;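 active = mean inhibition over replicate wells above about 20%, limit read from the data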;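 also: 0% = compound-free wells with enzyme and 100% = wells lacking proteasome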
Target sequence (Q9Y5K5 whole entry, looked up): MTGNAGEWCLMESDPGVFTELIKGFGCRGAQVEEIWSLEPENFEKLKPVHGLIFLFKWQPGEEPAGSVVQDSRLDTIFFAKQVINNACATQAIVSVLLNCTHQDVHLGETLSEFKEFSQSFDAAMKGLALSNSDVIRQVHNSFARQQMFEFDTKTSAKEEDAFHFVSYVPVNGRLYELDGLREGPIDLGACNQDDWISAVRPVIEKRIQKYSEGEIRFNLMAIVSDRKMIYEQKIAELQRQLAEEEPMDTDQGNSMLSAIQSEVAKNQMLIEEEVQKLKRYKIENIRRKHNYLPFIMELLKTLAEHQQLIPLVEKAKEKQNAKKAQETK
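Material: human UCH37 enzyme supplied as purified proteasome complex. Measure: % inhibition of Ub-AMC cleavage fluorescence. Medium: pH 7.4 Tris-HCl (50 mM) with ovalbumin, ATP-MgCl2, DTT. Times: 30 min preincubation with enzyme, 25 min cleavage at room temperature. Detection: AMC fluorescence intensity at 355/460 nm.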
GSTO1 counter: counter-screen for RBBP9 inhibitors: inhibitors of human GSTO1; P78417; recombinant GSTO1, activity-based probe fluorescence polarization; inhibition, % at 5.96 µM; 1.1% of 300,000 active; AID 1974;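 active = inhibition above the campaign mean inhibition plus 3 SD, cut at about 35% in these data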;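 also: 0% = GSTO1-1 with DMSO and 100% = wells lacking GSTO1-1 enzyme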
Target sequence (P78417 whole entry, looked up): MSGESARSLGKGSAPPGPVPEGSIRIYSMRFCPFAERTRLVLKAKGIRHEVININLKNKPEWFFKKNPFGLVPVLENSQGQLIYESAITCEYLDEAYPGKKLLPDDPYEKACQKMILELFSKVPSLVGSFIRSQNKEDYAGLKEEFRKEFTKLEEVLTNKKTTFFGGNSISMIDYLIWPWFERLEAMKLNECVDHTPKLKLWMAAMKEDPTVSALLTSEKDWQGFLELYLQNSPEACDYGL
CTSL1 counter: cathepsin L1 inhibition, PFM18AAP counter-screen; recombinant F. hepatica cathepsin L1, Z-Leu-Arg-MCA fluorescence; inhibition, % at 5.96 µM; 0.49% of 300,000 active; AID 1906;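 active = inhibition above the mean of all tested compounds plus 3 SD, set per screening campaign, cut at about 17% in these data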;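 also: 0% = plate median of test compound wells and 100% = 1 µM Z-Phe-Ala-diazomethylketone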
Apaf-1 inh: inhibitors of human Apaf-1 apoptosome. O14727. reconstituted apoptosome caspase-3 activity, DEVD-Rh110 fluorescence. inhibition, % at 20 µM. 0.71% of 330,000 active. AID 489030; active = inhibition of at least 40% at 20 µM;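 also: plate controls were DMSO wells for no effect and DEVD-CHO caspase inhibitor wells for full effect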
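Material: reconstituted apoptosome with Apaf-1, cytochrome c, caspase-9, procaspase-3, dATP; medium: pH 7.5 Hepes buffer with CHAPS, BSA, DTT; also added: cytochrome c and DEVD-Rh110 substrate; timing: 30 min plus 50 min, RT; signal: Rh110 fluorescence intensity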
GSTO1 inh conf: confirmation of human GSTO1 inhibitors; shares compounds with GSTO1 counter; recombinant GSTO1, probe fluorescence polarization; inhibition, % at 5.96 µM; 54% of 2,400 active;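 active = inhibition above the primary screen's cutoff, its mean inhibition plus 3 SD, cut at about 35% in these data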;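 also: loss of polarization as inhibitors block binding of rhodamine sulfonate ester activity probe; 0% = GSTO1 with DMSO and 100% = wells lacking GSTO1 enzyme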
PP5 conf: confirmation of human PP5 phosphatase inhibitors; shares compounds with PP5 inh; Purified PP5, fluorogenic phosphatase substrate, fluorescence; inhibition, % at 6.7 µM; 22% of 460 active; AID 2331; in the data active = inhibition above about 9.5%
PP1 counter 3x: PP1 phosphatase inhibition, counter-screen for PP5 inhibitors | shares compounds with PP5 inh | PP1 enzyme, fluorescent phosphatase substrate | inhibition, % at 6.7 µM | 4% of 460 active | AID 2355; in the data active = inhibition above about 16%
PAD4 FP conf: PAD4 (human) inhibition, confirmed | shares compounds with PAD4 FP inh | recombinant PAD4, RCA probe fluorescence polarization | inhibition, % at 6.36 µM | 28% of 1,200 active;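 active = mean inhibition across replicates above the hit cutoff set by the earlier primary screen, cut at about 15% in these data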;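 also: inhibitors block active-site labeling by the probe so polarization falls; 0% = PAD4 with probe and DMSO and 100% = probe without PAD4 enzyme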
* hit, by the source's call; i = inactive; x = not tested or not shown.

SMILES	PAD4 FP inh	PP5 inh	UCH37 inh	GSTO1 counter	CTSL1 counter	Apaf-1 inh	GSTO1 inh conf	PAD4 FP conf	others
Cc1ccccc1Cn1cc(NC(=O)CCCn2nc([N+](=O)[O-])cc2C)cn1	3	-2	2	1	1	-4	x	x
Cc1ccc(S(=O)(=O)c2c(N)n(CCCN(C)C)c3nc4ccccc4nc23)cc1	1	0	i	-8	2	12	x	x
CC(=NNC(=O)c1sc(=S)n(C)c1C)c1ccccc1	x	x	5	x	x	x	x	x
COC(=O)C1=C(C(=O)OC)[C@@H]2N(C)c3ccccc3[C@@]23C[C@@H](C(=O)OC)N(C(=O)c2cccs2)C3=N1	2	3	2	12	-2	6	x	x
O=C(O)c1cc(-c2ccc(C=NNc3ccc([N+](=O)[O-])cn3)o2)ccc1Cl	x	x	20	x	x	x	x	x
COc1ccc2ccc3c(c2c1)N=C[C@]1(O3)N(C)c2ccccc2C1(C)C	53*	-1	-8	86*	-4	24	4	6
OC(CN1CCOCC1)CN1CCOCC1	0	0	1	0	-1	-6	x	x
CC(=NNC(N)=O)c1ccc(Cl)s1	x	x	4	x	x	x	x	x
Cc1ccc(S(=O)(=O)/N=C2/C=C(Sc3ncn[nH]3)C(=O)c3ccccc32)c(C)c1	16*	13*	x	91*	103*	x	93*	x	PP5 conf=36*;PP1 counter 3x=15
CC(=NNC(=O)c1c(Cl)cnn1C)c1cccnc1	x	x	2	x	x	x	x	x
CN1C(=O)NC(c2ccccc2[N+](=O)[O-])C2=C1CCCC2=O (configuration not stated)	102*	2	6	71*	6	21	38*	62*
Oc1ccc2ccccc2c1C=Nc1ccc(N2CCOCC2)cc1	46*	2	6	41*	3	29	38*	1
CCc1n[nH]c(=S)n1N=C/C(C)=C\c1ccccc1	x	x	2	x	x	x	x	x
Cc1ccc(C=Nc2ccc(N(C)C)cc2)o1	25*	3	8	83*	0	51*	2	-9
CCCCn1c(NS(=O)(=O)c2ccc(C)cc2)c(S(=O)(=O)c2ccccc2)c2nc3ccccc3nc21	36*	8	-197	78*	-3	x	71*	-7
CCn1cc(C=NNC(=O)c2c[nH]c3ccccc23)c(C)n1	x	x	0	x	x	x	x	x
O=c1cc(-c2ccc(Cl)cc2)[nH][nH]1	60*	-2	3	49*	0	7	10	-11
Cc1nnc(N/N=C/c2cc(C)n(-c3ccc(F)cc3)c2C)n1N	29*	0	x	50*	1	7	2	-1
O=C1C(Nc2ccccc2)=C/C(=N/S(=O)(=O)c2cccs2)c2ccccc21	63*	7	x	84*	82*	x	95*	58*
COc1cc(Br)cc(C=Nc2ncn[nH]2)c1O	x	x	6	x	x	x	x	x
CC(=NNC(=O)C1CCCN(S(=O)(=O)c2ccccc2)C1)c1cccnc1 (configuration not stated)	x	x	2	x	x	x	x	x
COc1ccc(C=NNC(=O)c2ccc(Cl)cc2Cl)cc1COC(C)=O	x	x	4	x	x	x	x	x
O=C1CCCC/C1=C\Nc1ccc(O)cc1	43*	3	14	42*	-5	10	6	5
O=c1oc2ccccc2cc1-c1nc2ccccc2o1	1	-2	i	9	6	-3	x	x
CN(C)c1ccc(NC2=C(Cl)C(=O)c3ccccc3C2=O)cc1	28*	6	13	94*	2	43*	89*	16*
SMILES	PAD4 FP inh	PP5 inh	UCH37 inh	GSTO1 counter	CTSL1 counter	Apaf-1 inh	GSTO1 inh conf	PAD4 FP conf	others
Cc1cc(N/N=C/c2ccc(O)cc2O)nc(N2CCOCC2)n1	-3	1	x	6	1	31	x	x
CN(C)C=Nc1c(C#N)cnn1C	x	x	0	x	x	x	x	x
O=C(CC1Nc2ccccc2NC1=O)Nc1cc(Cl)cc(Cl)c1 (configuration not stated)	-1	0	-46	-5	-1	24	x	x
N#CCCN(CCC#N)C(=O)C1c2ccccc2Oc2ccccc21	101*	-3	x	52*	-3	-7	10	7
Cc1ccc(S(=O)(=O)N[C@@H](CO)C(=O)N[C@@H](Cc2ccc(O)cc2)C(=O)O)cc1	0	-2	-1	1	0	-6	x	x
O=C1C=C(Nc2cccc3cccnc23)c2ccccc2C1=O	34*	2	x	77*	20*	47*	58*	54*
O=C(N1CCc2[nH]c3ccccc3c2C1)C(F)(F)F	58*	7	-46	88*	106*	-10	7	-3
[O-][n+]1c2c(nn1-c1ccccc1)/C(=N/O)CCC2	1	-2	x	-2	-4	-4	x	x
CCn1c(SCC(=O)Nc2oc(-c3ccccc3)c(-c3ccccc3)c2C#N)nnc1-c1ccco1	-2	1	-1	-11	1	16	x	x
O=C(NN=Cc1ccccc1OC(F)F)NC1CCCCC1	x	x	3	x	x	x	x	x
CC1=NN(c2ccc(Cl)cc2)C(=O)C1C(c1cccc(O)c1)c1c(C)[nH]n(-c2ccc(Cl)cc2)c1=O (configuration not stated)	73*	8	-4	66*	5	85*	56*	-4
Cc1nnc(N/N=C/c2ccccc2O)n1N	41*	2	x	72*	20*	10	32	1
CC1(OC(=O)C2CCCC2)C(=O)C=C2C=C(c3ccsc3)N(CCc3ccccn3)C=C2C1=O (configuration not stated)	19*	7	5	49*	2	33	5	-5
CC(=NNC(=O)c1ccc(CSc2cccc3cccnc23)cc1)C1CCCCC1	x	x	-43	x	x	x	x	x
Cn1nc([N+](=O)[O-])c(C(C#N)c2nc3ccccc3n2C)c(Cl)c1=O (configuration not stated)	26*	4	6	63*	-4	19	31	17*
COc1ccc(-n2[nH]c(C)cc2=O)cc1	64*	4	2	59*	2	24	13	3
C/C(=C\C(=O)c1cccnc1)Nc1ccc(O)cc1	98*	-5	11	38*	11	5	3	6
Cn1[nH]c(CSc2ccc(Cl)cc2)cc1=O	38*	-5	-1	59*	-5	18	14	6
